Positions count from the first letter of the chain named.
Key:
P2X1 receptor K215A = biological target: T1, P2X1 receptor K215A (Homo sapiens, UniProt P51575, K215A); assay: Saturation radioligand binding with [3H]-α,β-methylene ATP
T1 sequence (P51575 1-399 K215A): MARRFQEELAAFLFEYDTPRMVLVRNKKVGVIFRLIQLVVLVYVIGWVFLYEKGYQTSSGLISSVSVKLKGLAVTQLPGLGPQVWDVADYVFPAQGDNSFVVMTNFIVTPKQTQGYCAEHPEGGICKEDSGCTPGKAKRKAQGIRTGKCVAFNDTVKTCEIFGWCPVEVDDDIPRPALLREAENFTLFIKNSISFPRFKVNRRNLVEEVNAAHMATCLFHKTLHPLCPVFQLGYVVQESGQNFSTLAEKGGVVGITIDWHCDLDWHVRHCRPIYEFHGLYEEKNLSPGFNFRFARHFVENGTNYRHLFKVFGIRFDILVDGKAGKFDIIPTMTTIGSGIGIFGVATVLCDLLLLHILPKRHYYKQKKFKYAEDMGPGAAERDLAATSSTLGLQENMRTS
Outline: (§1)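 Whole HEK293 Flp-In T-REx cells stably expressing receptor, tetracycline-induced (150 ng/ml, 2 days), 15,000 cells/well, washed in HEPES binding buffer pH 7.4 with Ca2+/Mg2+. Increasing [3H]-α,β-methylene ATP added, 3 h room temperature with gentle agitation; non-specific binding with 10 μM ATP. Ice-cold 0.9% NaCl washes, scintillation counting (CCPM). Specific binding fitted one-site; values above 300 nM termed not defined.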

P2X1 receptor M214A = biological target: T2, P2X1 receptor M214A (Homo sapiens, UniProt P51575, M214A); assay: Saturation radioligand binding with [3H]-α,β-methylene ATP
T2 sequence (P51575 1-399 M214A): T1 sequence (P51575 1-399 K215A) with M214A, A215K

P2X1 receptor E122A = biological target: T3, P2X1 receptor E122A (Homo sapiens, UniProt P51575, E122A); assay: Calcium ion influx assay; format: cell-based
T3 sequence (P51575 1-399 E122A): T1 sequence (P51575 1-399 K215A) with E122A, A215K
Outline: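 Tetracycline-induced (150 ng/mL, 2 days) stable HEK293 Flp-In T-REx cells at 15,000 cells/well, loaded with Fluo-8 for 1 h at 37 °C in probenecid-containing HEPES buffer, pH 7.4. Then 30 min buffer incubation, 20 s baseline, agonist addition and 2 min reading (ex 485/em 525 nm). Max-minus-min fluorescence normalised to 10 µM ionomycin, rescaled 0–100. Constrained four-parameter fit; EC50 per experiment; four independent experiments, triplicate.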

P2X1 receptor K140A = biological target: T4, P2X1 receptor K140A (Homo sapiens, UniProt P51575, K140A); assay: Saturation radioligand binding with [3H]-α,β-methylene ATP
T4 sequence (P51575 1-399 K140A): T1 sequence (P51575 1-399 K215A) with K140A, A215K
Outline: as §1

P2X1 receptor S286A = biological target: T5, P2X1 receptor S286A (Homo sapiens, UniProt P51575, S286A); assay: as above
T5 sequence (P51575 1-399 S286A): T1 sequence (P51575 1-399 K215A) with A215K, S286A
Outline: as §1

P2X1 receptor F188L = biological target: T6, P2X1 receptor F188L (Homo sapiens, UniProt P51575, F188L); assay: as above
T6 sequence (P51575 1-399 F188L): T1 sequence (P51575 1-399 K215A) with F188L, A215K
Outline: as §1

Nc1ncnc2c1ncn2[C@@H]1O[C@H](COP(=O)(O)CP(=O)(O)OP(=O)(O)O)[C@@H](O)[C@H]1O [α,β-methylene ATP]
binding affinity compared to WT-P2X1 (P2X1 receptor K215A): similar | binding affinity compared to WT-P2X1 (P2X1 receptor M214A): beyond the threshold that could be accurately measured | fold decrease in potency compared to WT-P2X1 (P2X1 receptor E122A): 18.5 fold | binding affinity compared to WT-P2X1 (P2X1 receptor K140A): comparable to that of WT-P2X1 | binding affinity compared to WT-P2X1 (P2X1 receptor S286A): comparable to that of WT-P2X1 | binding affinity compared to WT-P2X1 (P2X1 receptor F188L): similar

Reference: PMC11439047 (Nature Communications, 2024)
